For orientation: IC50 means the concentration needed to halve the response being measured. Higher therefore signals weaker potency in that assay. The term MIC90 denotes the lowest concentration that inhibits either 90% of growth or 90% of the strains tested, depending on the study. As a reminder, the residual activity is the signal under treatment as a percentage of the control signal. The term Kd denotes the constant that tells how readily two partners part at equilibrium.

The values below come from ChEMBL document CHEMBL2203109, “3-Phenyl substituted 6,7-dimethoxyisoquinoline derivatives as FtsZ-targeting antibacterial agents” (Bioorg Med Chem, 2012).

The subject of one data set is MDCK. The data set can be described thus: Cytotoxicity against dog MDCK cells after 4 days by MTT assay. Format: cell-based. Particulars: Canis lupus familiaris, 96 h. The gist of the method: (§1)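 MTT assay. HEK293 or MDCK cells kept at 37 °C, 5% CO2 in DMEM, seeded at 1500 cells per well. Continuous 4-day exposure to varying drug concentrations in triplicate wells, with a drug-free control. MTT read at end of day 4; IC50 determined.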

The subject of data set [1] is HEK293. The data set can be described thus: Cytotoxicity against human HEK293 cells after 4 days by MTT assay. Format: cell-based. Particulars: HEK293, 96 h. The gist of the method:
as §1

Data set [2] has as its system Enterococcus faecalis. The data set can be described thus: Antibacterial activity against log-phase vancomycin-resistant Enterococcus faecalis ATCC 51575 assessed as growth inhibition after 24 hrs by broth microdilution method. Format: functional. Particulars: ATCC 51575, 24 h. The method, boiled down: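 CLSI broth microdilution in brain–heart infusion broth; log-phase bacteria at 10^5 CFU/mL, two-fold serial dilutions 64 to 0.031 μg/mL; 24 h aerobic incubation at 37 °C; OD600 read-out; MIC taken as lowest concentration inhibiting growth ≥90%.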
(Dilution methods test growth across graded concentrations, often in twofold steps.)

For data set [3], the system named is Enterococcus faecalis. The data set can be described thus: Antibacterial activity against log-phase vancomycin-sensitive Enterococcus faecalis ATCC 19433 assessed as growth inhibition after 24 hrs by broth microdilution method. Format: functional. Particulars: ATCC 19433, 24 h. The gist of the method:
(§2)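 CLSI broth microdilution. Log-phase bacteria at 10^5 CFU/mL with two-fold serial dilutions (64 to 0.031 μg/mL). S. aureus tested in cation-adjusted Mueller-Hinton broth; E. faecalis in brain–heart infusion broth. Aerobic incubation 24 h at 37 °C. OD600 read; MIC is the lowest concentration giving ≥90% growth inhibition.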

For data set [4], the system named is Staphylococcus aureus. The data set can be described thus: Antibacterial activity against log-phase methicillin-sensitive Staphylococcus aureus 8325-4 assessed as growth inhibition after 24 hrs by broth microdilution method. Format: functional. Particulars: 8325-4, 24 h. The method, boiled down:
as §2

Data set [5] relates to Staphylococcus aureus. The data set can be described thus: Antibacterial activity against log-phase methicillin-resistant Staphylococcus aureus ATCC 33591 assessed as growth inhibition after 24 hrs by broth microdilution method. Particulars: ATCC 33591, 24 h. The format is functional. The method, boiled down:
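CLSI broth microdilution; 10^5 CFU/mL log-phase bacteria in cation-adjusted Mueller-Hinton broth with 2% NaCl, two-fold serial dilutions from 64 to 0.031 μg/mL; aerobic incubation 24 h at 37 °C; growth read as OD600; MIC = lowest concentration giving ≥90% growth inhibition.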

Data set [6] concerns the target T1, Cell division protein FtsZ (Staphylococcus aureus) (UniProt P0A031).
T1 sequence (whole entry): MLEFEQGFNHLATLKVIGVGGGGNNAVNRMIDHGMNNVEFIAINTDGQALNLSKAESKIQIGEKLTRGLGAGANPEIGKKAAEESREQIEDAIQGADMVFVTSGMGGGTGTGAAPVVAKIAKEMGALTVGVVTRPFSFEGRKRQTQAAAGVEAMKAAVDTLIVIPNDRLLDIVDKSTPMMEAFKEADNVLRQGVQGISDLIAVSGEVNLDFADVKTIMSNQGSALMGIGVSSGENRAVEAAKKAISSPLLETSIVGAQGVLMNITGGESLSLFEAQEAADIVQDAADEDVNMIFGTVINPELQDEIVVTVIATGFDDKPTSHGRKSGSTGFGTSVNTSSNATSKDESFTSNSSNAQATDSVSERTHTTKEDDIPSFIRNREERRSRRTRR
The data set can be described thus: Residual Staphylococcus aureus GTPase activity assessed as inorganic phosphate release upon GTP hydrolysis at 40 ug/ml preincubated for 10 mins before substrate addition measured after 2 hrs by malachite green based colorimetric analysis.

Data set [7] deals with T1, Cell division protein FtsZ (Staphylococcus aureus). The data set can be described thus: Induction of Staphylococcus aureus FtsZ polymerization measured for 60 mins by microtiter plate-based light scattering assay. The gist of the method: (§3)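 Turbidity assay. 10 μM SaFtsZ plus compound (0–40 μg/mL) in 50 mM Tris HCl pH 7.4, 50 mM KCl, 2 mM magnesium acetate, 5 mM CaCl2, pre-equilibrated 10 min at room temperature. Started by adding 1 mM GTP or FtsZ; A340 followed for 60 min at 25 °C. For polymer stability, 1 mM GDP added mid-run.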

Data set [8] has the same target. The data set can be described thus: Induction of Staphylococcus aureus FtsZ polymerization at 40 ug/ml measured for 60 mins by microtiter plate-based light scattering assay. The method, boiled down:
as §3

For data set [9] the target is unchanged. The data set can be described thus: Induction of Staphylococcus aureus FtsZ polymerization at 40 ug/ml measured for 60 mins by microtiter plate-based light scattering assay in presence of GTP.
For data set [10], the target named is Tubulin beta chain (Sus scrofa) (UniProt P02554). The data set can be described thus: Induction of pig MAP-rich beta-tubulin polymerization at 40 ug/ml measured for 60 mins by microtiter plate based light scattering assay. The gist of the method:
(§4)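 Porcine tubulin (70% β-tubulin, 30% MAPs) at 2 mg/mL with 1 mM GTP and compound in 80 mM PIPES NaOH pH 7.0, 2 mM MgCl2, 1 mM EGTA. A340 followed continuously at 37 °C for 60 min.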

The test system of data set [11] is HEK293. The data set can be described thus: Cytotoxicity against human HEK293 cells at 10 uM after 4 days by MTT assay. Format: cell-based. Particulars: hek293, 96 h. The gist of the method:
as §1
(Formazan colour is commonly taken as a measure of viable cells.)

Data set [12] concerns the target Tubulin beta chain (Sus scrofa) (UniProt P02554). The data set can be described thus: Induction of pig MAP-rich beta-tubulin polymerization at 25 ug/ml measured for 60 mins by microtiter plate based light scattering assay. The gist of the method: as §4
Data set [13] has as its target T2, Cell division protein FtsZ (Staphylococcus aureus, UniProt P0A031).
T2 sequence (P0A031 whole entry): T1 sequence (whole entry)
The data set can be described thus: Binding affinity to Staphylococcus aureus FtsZ expressed in Escherichia coli cells assessed as dissociation constant by fluorescence spectroscopy. The gist of the method:
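Recombinant SaFtsZ from E. coli titrated stepwise into compound (7 or 10 μM) in 50 mM Tris HCl pH 7.4, 50 mM KCl, 2 mM magnesium acetate. After 3 min equilibration per addition, emission scanned 510–370 nm and buffer-only titration background subtracted. Kd obtained by fitting intensity changes to a 1:1 binding model.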

Data set [14] concerns the target T1, Cell division protein FtsZ (Staphylococcus aureus). The data set can be described thus: Induction of Staphylococcus aureus GTPase activity assessed as inorganic phosphate release upon GTP hydrolysis at less than 40 ug/ml preincubated for 10 mins before substrate addition measured after 2 hrs by malachite green based colorimetric analysis. The method, boiled down:
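S. aureus FtsZ expressed in E. coli, 10 μM, with DMSO or compound (0.1–200 μg/mL) in 50 mM Tris HCl pH 7.4, 50 mM KCl, 2 mM Mg acetate, 5 mM CaCl2; duplicate reactions. After 10 min room-temperature pre-equilibration, 250 μM GTP added, 2 h at 37 °C. Pi by malachite green, A620, phosphate standard curve; expressed as percent of vehicle.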

Data set [15] deals with Tubulin beta chain (Sus scrofa) (UniProt P02554). Particulars: 10 ug/ml.
Chain of Tubulin beta chain (Sus scrofa) (P02554 whole entry): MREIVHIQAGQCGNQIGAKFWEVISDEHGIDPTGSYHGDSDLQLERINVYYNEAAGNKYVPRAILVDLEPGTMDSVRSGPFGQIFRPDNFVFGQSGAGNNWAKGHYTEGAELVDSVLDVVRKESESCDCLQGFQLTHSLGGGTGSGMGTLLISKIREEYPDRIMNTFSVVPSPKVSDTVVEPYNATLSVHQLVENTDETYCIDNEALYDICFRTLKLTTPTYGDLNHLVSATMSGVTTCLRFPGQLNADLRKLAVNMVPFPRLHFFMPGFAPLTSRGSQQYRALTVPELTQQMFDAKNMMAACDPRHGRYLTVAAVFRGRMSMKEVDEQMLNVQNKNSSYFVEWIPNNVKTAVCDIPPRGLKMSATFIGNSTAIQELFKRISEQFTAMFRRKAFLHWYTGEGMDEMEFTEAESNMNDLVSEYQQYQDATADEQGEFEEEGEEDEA

The structures appear in SMILES notation. Converted amounts (≈) assume the structure as drawn. The source made the active and inactive calls. No cut-off for these calls is given here. Bounds are passed on as bounds.

Turning to `COc1cc2cc(-c3cccc(-c4ccccc4)c3)nc(N=C(N)N)c2cc1OC`, the half-inhibitory concentration (IC50) in the data set with MDCK and in the data set with HEK293 [1] was 2.2 µM in each case. In addition, the MIC90 in the data set with Enterococcus faecalis [2] is 8 µg/mL (≈ 20.1 µM); with Enterococcus faecalis [3] it was 8 µg/mL (≈ 20.1 µM); in the data set with Staphylococcus aureus [4] it was 8 µg/mL (≈ 20.1 µM); in the data set with Staphylococcus aureus [5] it was 4 µg/mL (≈ 10 µM).
`COc1cc2cc(-c3cccc(C(C)(C)C)c3)nc(CCN)c2cc1OC`: the IC50 in the data set with MDCK and in the data set with HEK293 [1] was 2.2 µM each time. Besides, in [6], the residual activity amounted to 59.7%. The MIC90 in the data set on Enterococcus faecalis [2], in the data set with Enterococcus faecalis [3], in the data set on Staphylococcus aureus [4] and in the data set with Staphylococcus aureus [5] was 16 µg/mL (≈ 43.9 µM) each time. The Activity entry in [7] is “Dose-dependent effect”. Moreover, the result in data set [8] and in [9] was Active.
In the case of `COc1cc2cc(-c3cccc(C(C)(C)C)c3)nc(CN=C(N)N)c2cc1OC`, the residual activity in data set [6] was 60.4%. For the same compound, the result in data set [10] was inactive. The MIC90 is 16 µg/mL (≈ 40.8 µM) with Enterococcus faecalis [2], 16 µg/mL (≈ 40.8 µM) with Enterococcus faecalis [3], 4 µg/mL (≈ 10.2 µM) with Staphylococcus aureus [4] and 8 µg/mL (≈ 20.4 µM) with Staphylococcus aureus [5]. Also, the Activity entry in the data set with HEK293 [11] was “Non-toxic”; in data set [7], “Dose-dependent effect”. Moreover, the outcome in [8] was Active.
Take `COc1cc2cc(-c3cccc(C(C)(C)C)c3)nc(CCN=C(N)N)c2cc1OC`: the residual activity in data set [6] worked out at 66.5%. For the same compound, the MIC90 was 16 µg/mL (≈ 39.4 µM) in the data set with Enterococcus faecalis [2], 16 µg/mL (≈ 39.4 µM) in the data set with Enterococcus faecalis [3], 4 µg/mL (≈ 9.84 µM) with Staphylococcus aureus [4] and 4 µg/mL (≈ 9.84 µM) with Staphylococcus aureus [5]. Also, the Activity result in the data set on HEK293 [11] is “Non-toxic”; in data set [7], “Dose-dependent effect”. The outcome in [8] and in data set [9] was Active.
As for `COc1cc2cc(-c3cccc(-c4ccc(C(C)(C)C)cc4)c3)nc(CN=C(N)N)c2cc1OC`, the MIC90 with Enterococcus faecalis [2] was found to be 16 µg/mL (≈ 34.1 µM); with Enterococcus faecalis [3], 8 µg/mL (≈ 17.1 µM); in the data set with Staphylococcus aureus [4], 4 µg/mL (≈ 8.54 µM); in the data set on Staphylococcus aureus [5], 4 µg/mL (≈ 8.54 µM). Further, the Activity entry with HEK293 [11] is “Non-toxic”.
Regarding `CC(=O)O[C@H]1C(=O)[C@@]2(C)[C@H]([C@H](OC(=O)c3ccccc3)[C@]3(O)C[C@H](OC(=O)[C@H](O)[C@@H](NC(=O)c4ccccc4)c4ccccc4)C(C)=C1C3(C)C)[C@]1(OC(C)=O)CO[C@@H]1C[C@@H]2O`, in [12], the outcome was Active.
Regarding `COc1cc2cc(-c3cccc(-c4ccc(C(C)(C)C)cc4)c3)[n+](C)c(C)c2cc1OC.[I-]`, in [6], the residual activity worked out at 14.9%. For the same compound, in data set [10], the outcome was inactive. Besides, the MIC90 in the data set with Enterococcus faecalis [2] turned out to be 8 µg/mL; in the data set on Enterococcus faecalis [3] it was 8 µg/mL; in the data set on Staphylococcus aureus [4] it was 1 µg/mL; with Staphylococcus aureus [5], 8 µg/mL. Besides, the Activity result in data set [7] was “Dose-dependent effect”. The Kd in data set [13] stood at 5.4 µM. Moreover, the outcome in data set [8] and in data set [9] was Active.
On to `COc1cc2cc(-c3cccc(-c4ccccc4)c3)nc(CN)c2cc1OC`, for which the IC50 with MDCK is 7 µM; in the data set with HEK293 [1], 3 µM. Also, the MIC90 in the data set on Enterococcus faecalis [2] was above 64 µg/mL; with Enterococcus faecalis [3], above 64 µg/mL; in the data set on Staphylococcus aureus [4], 8 µg/mL (≈ 21.6 µM); in the data set on Staphylococcus aureus [5], 16 µg/mL (≈ 43.2 µM).
With `COc1cc2cc(-c3cccc(-c4ccccc4)c3)nc(CCN=C(N)N)c2cc1OC`, in data set [6], the residual activity was found to be 56%. The MIC90 in the data set on Enterococcus faecalis [2] is 8 µg/mL (≈ 18.8 µM); in the data set on Enterococcus faecalis [3], 8 µg/mL (≈ 18.8 µM); with Staphylococcus aureus [4] it was 2 µg/mL (≈ 4.69 µM); in the data set on Staphylococcus aureus [5], 2 µg/mL (≈ 4.69 µM). The Activity entry in the data set with HEK293 [11] is “Non-toxic”; in [7], “Dose-dependent effect”. The outcome in data set [14] and in [8] was Active.
Regarding `COc1cc2cc(-c3cccc(-c4ccc(-c5ccccc5)cc4)c3)[n+](C)c(C)c2cc1OC.[I-]`, the residual activity in data set [6] was 30.2%. Also, the MIC90 in the data set with Enterococcus faecalis [2] stood at 8 µg/mL; with Enterococcus faecalis [3], 4 µg/mL; in the data set with Staphylococcus aureus [4] it was 1 µg/mL; with Staphylococcus aureus [5], 2 µg/mL. In addition, the Activity result in [7] was “Dose-dependent effect”. Also, the Kd in [13] worked out at 2 µM. In addition, the outcome in [8] was Active.
Consider `COc1cc2cc(-c3cccc(C(C)(C)C)c3)nc(C/N=C(/C)N)c2cc1OC`, for which the residual activity in [6] stood at 64.8%. In addition, the MIC90 in the data set with Enterococcus faecalis [2] was determined as 16 µg/mL (≈ 40.9 µM); in the data set with Enterococcus faecalis [3], 16 µg/mL (≈ 40.9 µM); in the data set with Staphylococcus aureus [4], 8 µg/mL (≈ 20.4 µM); in the data set on Staphylococcus aureus [5], 8 µg/mL (≈ 20.4 µM). Also, the outcome in data set [14] and in data set [8] was Active. Further, the Activity entry in data set [7] was “Dose-dependent effect”.
With `COC(=O)Nc1nc2cc(C(=O)c3cccs3)ccc2[nH]1`, in data set [15], the inhibition entry was “Active”.
